This is a sample that favours compounds with a hit; in the whole collection about 3.1% have one here.
T cruzi repl: inhibitors of intracellular T. cruzi growth, primary screen, luminescence, NIH3T3 host cells. T. cruzi beta-gal in NIH3T3, 90 h. inhibition, % (concentration not given with the values). actives 1.4% (n = 300,000);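 active = mean inhibition across valid replicates above about 55%, limit read from the data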;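 also: signal also drops with host cell toxicity which is not excluded here; 0% = plate median of DMSO wells and 100% = zero luminescence signal; higher percent means less beta-gal luminescence so fewer parasites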
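System: NIH/3T3 fibroblasts plus reporter T. cruzi. Medium: DMEM plus 2% FBS. Probe or stimulus: 5000 reporter trypomastigotes per well. Compound: single 50 nL compound addition per well in DMSO. Incubation: co-culture of at least 90 h after 3 h attachment. Detection: GalScreen β-gal luminescence, detergent lysis, 60 min. Evaluation: parasite load inhibition, %.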
Calb FLC: C. albicans growth inhibition with fluconazole, primary screen, CaCi-2 strain, Alamar Blue fluorescence; C. albicans CaCi-2 + fluconazole, 48 h; growth inhibition, % (concentration not given with the values); actives 0.57% (n = 300,000);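 active = growth inhibition above about 58% in most replicates, limit read from the data, passing the limit was not always enough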;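 also: all wells also contain fluconazole at 8 µg/ml as a sub-toxic cotreatment; 0% = median of DMSO wells and 100% = median of geldanamycin control wells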
H9c2 TAG inh: inhibitors of triacylglycerol accumulation, primary screen, cell-based, uHTS, fluorescence, H9c2 | H9c2 cells, Nile Red lipid (TAG) fluorescence; cells loaded with 200 µM oleic acid | inhibition, % at 12.5 µM | actives 0.66% (n = 230,000) | AID 651582, 2012;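 active = pattern-corrected inhibition of lipid staining of at least 50% with the nuclear-stain viability signal not falling by more than 50%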;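 also: 0% = DMSO wells and 100% = triacsin C control wells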
Bfl-1 A1 inh: caspase 3/7 activation in MEF A1-2A-BIM cells, primary screen, A1 inhibitor project, cell-based, luminescence, HTS; caspase activation, % (concentration not given with the values); AID 2462, 2010; actives 0.066% (n = 330,000); Caspase-Glo 3/7 luminescence, 3 h; percent of clofoctol response, vehicle zero;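 active = over half of replicate activation scores above 10%, or exactly half above 10 with the replicate mean above 10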
CSC inhib: cancer stem cell viability inhibitors, primary screen, luminescence. inhibition, % at 7.5 µM. cancer stem cell-like cells viability. AID 2717, 2010. actives 1.1% (n = 300,000); in the data active = inhibition above about 75%; tested in HMLE shEcad cells
Beta apoptosis: inhibitors of cytokine-induced beta cell apoptosis, primary screen, luminescence. actives 0.8% (n = 300,000). protection from apoptosis, % (concentration not given with the values). INS-1E cytokine-induced death, ATP luminescence, 48 h; percent of positive-control rescue, neutral wells zero;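 active = Every replicate reaches about 75%, or at least half do and their mean reaches it too, limit read from the data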;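 also: 0% = cytokine-treated negative control wells and 100% = positive control rescue; higher means more ATP so stronger rescue from cytokine killing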
Active calls of the source: *.

Results for Cc1ccc(-c2cc(-c3ccccc3)cc(-c3ccccc3)[n+]2-c2ccccc2C(=O)O)cc1 ?
T cruzi repl: 45; Calb FLC: 96*; H9c2 TAG inh: -24; Bfl-1 A1 inh: 0; CSC inhib: -3; Beta apoptosis: 31

What do the screens show for `CCC(CC)NCc1c[nH]c2ccccc12`?
T cruzi repl: 32; Calb FLC: -8; H9c2 TAG inh: 20; Bfl-1 A1 inh: 2; CSC inhib: -13; Beta apoptosis: 55

How did OC(CC#CCN1CCCCCC1)(c1ccccc1)C1CCCC1 (configuration not stated) do in these assays?
T cruzi repl: 23; Calb FLC: -9; H9c2 TAG inh: 16; Bfl-1 A1 inh: 0; CSC inhib: 18; Beta apoptosis: 8

How did CC=C(C)C1(CCC)C(=O)NC(=S)NC1=O do in these assays?
H9c2 TAG inh: 9

How did CCCCCn1c(=O)c(C(=O)Nc2ccccc2Cl)c(O)c2ccccc21 do in these assays?
T cruzi repl: -19; Calb FLC: -13; H9c2 TAG inh: 11; Bfl-1 A1 inh: 1; CSC inhib: 18; Beta apoptosis: 64

How did Cc1cc(C)c2c(ccc3cccc[n+]32)c1 do in these assays?
T cruzi repl: 13; Calb FLC: 0; H9c2 TAG inh: -21; Bfl-1 A1 inh: -1; CSC inhib: -11; Beta apoptosis: 82*

How did O=c1c2ccccc2nc(-c2ccc(-c3ccccc3)cc2)n1-c1ccncc1 do in these assays?
T cruzi repl: 84*; Calb FLC: 28; Bfl-1 A1 inh: 1; CSC inhib: -3; Beta apoptosis: 3

Results for CSc1ccccc1C(=O)C1CCCN(Cc2ccn[nH]2)C1 (configuration not stated) ?
T cruzi repl: -4; Calb FLC: -24; H9c2 TAG inh: -1; Bfl-1 A1 inh: 0; CSC inhib: 3; Beta apoptosis: -1

What do the screens show for `CC(=O)C1CCC2(O)C3CCC4=CC(=O)CCC4(C)C3CCC12C` (configuration not stated)?
H9c2 TAG inh: 7

What do the screens show for `CC(=O)c1ccc(OCC(=O)N2CCCC(N(C)Cc3ccccc3)C2)cc1` (configuration not stated)?
T cruzi repl: 14; Calb FLC: -18; H9c2 TAG inh: 15; Bfl-1 A1 inh: 1; CSC inhib: -10; Beta apoptosis: -1

How did O=c1nc(/C=C/c2ccc(Cl)cc2Cl)cc(C(F)(F)F)[nH]1 do in these assays?
T cruzi repl: 15; Calb FLC: 0; Bfl-1 A1 inh: 1; CSC inhib: 108*; Beta apoptosis: 6

How did Clc1ccc(C[n+]2c(-c3ccccc3)cc(-c3ccccc3)cc2-c2ccccc2)cc1 do in these assays?
T cruzi repl: 56*; Calb FLC: 1; H9c2 TAG inh: 36; Bfl-1 A1 inh: -1; CSC inhib: 5; Beta apoptosis: 122*

Results for CC[C@@H](O)C[C@H]1CCC[C@@]2(C[C@@H]3OC(=O)/C=C/[C@@](C)(O)[C@@H](O)[C@H](C)[C@@H](O)[C@H](OC4CCC(N(C)C)C(C)O4)[C@@H](O)[C@](C)(O)CCCCC/C=C/[C@@H]4CC(C)(C)O[C@@]4(O)C[C@H](O2)[C@H]3C)O1 (some centres not stated) ?
H9c2 TAG inh: 58*

How did CCCCn1c(=O)c(C(=O)Nc2ccccc2C)c(O)c2ccccc21 do in these assays?
T cruzi repl: -11; Calb FLC: -11; Bfl-1 A1 inh: 1; CSC inhib: -2; Beta apoptosis: 46

What do the screens show for `COc1cc2c(cc1OC)-c1c3c(cc4c1[C@@H](C2)N(C)CC4)OCO3`?
T cruzi repl: 29; Calb FLC: -14; H9c2 TAG inh: 53*; Bfl-1 A1 inh: 2; Beta apoptosis: 61

Results for c1ccc2c(CN3CCN(C4CCCCC4)CC3)c[nH]c2c1 ?
T cruzi repl: 1; Calb FLC: 2; H9c2 TAG inh: 2; Bfl-1 A1 inh: 1; CSC inhib: 2; Beta apoptosis: 5

How did CCCCCn1c(=O)c(C(=O)Nc2ncccc2C)c(O)c2ccccc21 do in these assays?
T cruzi repl: 28; Calb FLC: 5; H9c2 TAG inh: -3; Bfl-1 A1 inh: 0; CSC inhib: -3; Beta apoptosis: 88*

What do the screens show for `COC(=O)C1=C(c2ccc(OCc3ccccc3)cc2)C[C@@H]2CC[C@H]1N2C(=O)NCCCCc1ccccc1`?
H9c2 TAG inh: 22

How did Cc1[nH]c2ccc(OC(F)(F)F)cc2c1CCNCc1cccc([N+](=O)[O-])c1 do in these assays?
T cruzi repl: inconclusive; Calb FLC: 16; Bfl-1 A1 inh: 1; CSC inhib: 33; Beta apoptosis: 7

How did CCC(=Nc1ccccc1N)c1c(O)[nH]c(=O)[nH]c1=O do in these assays?
T cruzi repl: 1; Calb FLC: 6; Bfl-1 A1 inh: -1; CSC inhib: -5; Beta apoptosis: -3

What do the screens show for `COC(=O)C1=C(c2cccc(C#N)c2)C[C@@H]2CC[C@H]1N2C(=O)NC1Cc2ccccc2C1`?
Bfl-1 A1 inh: -1; CSC inhib: 84*; Beta apoptosis: 2

Results for COC(=O)C1=C(c2cccc(NC(C)=O)c2)C[C@@H]2CC[C@H]1N2C ?
H9c2 TAG inh: -2; Bfl-1 A1 inh: 0; CSC inhib: -6; Beta apoptosis: -2

How did N#CC(C#N)=NNc1ccc(-n2ccc(C(F)(F)F)n2)cc1 do in these assays?
T cruzi repl: 42; Calb FLC: -7; H9c2 TAG inh: -10; Bfl-1 A1 inh: 1; CSC inhib: 64; Beta apoptosis: 102*

What do the screens show for `O=C1NC(=O)N(Cc2ccccc2)C(=O)/C1=C/C=C/c1ccco1`?
T cruzi repl: -54; Calb FLC: 6; H9c2 TAG inh: 16; Bfl-1 A1 inh: 0; CSC inhib: 90*; Beta apoptosis: -1

How did COc1ccc(CN2C(=O)NC(=O)/C(=C\c3ccco3)C2=O)cc1 do in these assays?
T cruzi repl: 6; Calb FLC: -6; H9c2 TAG inh: 9; Bfl-1 A1 inh: 0; CSC inhib: 3; Beta apoptosis: -6

What do the screens show for `C[C@]12CCC3C(CC[C@@H]4C[C@H](O)CC[C@]34C)C1CCC2=O` (some centres not stated)?
H9c2 TAG inh: -8; Bfl-1 A1 inh: 1; CSC inhib: -3; Beta apoptosis: 1

Bioassay records from PubChem.
